Laboratory results: ChEMBL document CHEMBL4177662, “Phosphamide-containing diphenylpyrimidine analogues (PA-DPPYs) as potent focal adhesion kinase (FAK) inhibitors with enhanced activity against pancreatic cancer cell lines” (Bioorg Med Chem, 2017)

Tests used:
ASPC1 [1] = assay: Antiproliferative activity against human Aspc-1 cells assessed as cell viability at 8 uM after 24 hrs by MTT assay (reference value: 100%); assay type: functional; conditions: ASPC1, 24 h, read-out: Activity
ASPC1 [2] = assay: Cell cycle arrest in human Aspc-1 cells assessed as accumulation at S phase at 2.5 uM after 72 hrs by propidium iodide staining-based flow cytometry (reference value: 59.70%); assay type: functional
ASPC1 [3] = assay: Cell cycle arrest in human Aspc-1 cells assessed as accumulation at S phase at 1 uM after 72 hrs by propidium iodide staining-based flow cytometry (reference value: 59.70%); assay type: functional
BXPC-3 [4] = assay: Antiproliferative activity against human BxPC3 cells assessed as cell viability at 0.5 uM after 24 hrs by MTT assay (reference value: 100%); assay type: functional; conditions: BXPC-3, 24 h, read-out: Activity
[5] = target: Tyrosine-protein kinase BTK (Homo sapiens) (UniProt Q06187); assay: Inhibition of recombinant full length His-tagged human BTK cytoplasmic domain expressed in baculovirus expression system at 100 nM relative to control
Outline: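 Percent inhibition of kinase activity at a single 100 nM test concentration, from an outsourced biochemical profiling screen.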

[6] = target: T1, Tyrosine-protein kinase JAK3 (Homo sapiens) (UniProt P52333); assay: Inhibition of recombinant GST-tagged human JAK3 catalytic domain (781 to 1124 residues) expressed in baculovirus expression system at 100 nM relative to control
T1 sequence (whole entry): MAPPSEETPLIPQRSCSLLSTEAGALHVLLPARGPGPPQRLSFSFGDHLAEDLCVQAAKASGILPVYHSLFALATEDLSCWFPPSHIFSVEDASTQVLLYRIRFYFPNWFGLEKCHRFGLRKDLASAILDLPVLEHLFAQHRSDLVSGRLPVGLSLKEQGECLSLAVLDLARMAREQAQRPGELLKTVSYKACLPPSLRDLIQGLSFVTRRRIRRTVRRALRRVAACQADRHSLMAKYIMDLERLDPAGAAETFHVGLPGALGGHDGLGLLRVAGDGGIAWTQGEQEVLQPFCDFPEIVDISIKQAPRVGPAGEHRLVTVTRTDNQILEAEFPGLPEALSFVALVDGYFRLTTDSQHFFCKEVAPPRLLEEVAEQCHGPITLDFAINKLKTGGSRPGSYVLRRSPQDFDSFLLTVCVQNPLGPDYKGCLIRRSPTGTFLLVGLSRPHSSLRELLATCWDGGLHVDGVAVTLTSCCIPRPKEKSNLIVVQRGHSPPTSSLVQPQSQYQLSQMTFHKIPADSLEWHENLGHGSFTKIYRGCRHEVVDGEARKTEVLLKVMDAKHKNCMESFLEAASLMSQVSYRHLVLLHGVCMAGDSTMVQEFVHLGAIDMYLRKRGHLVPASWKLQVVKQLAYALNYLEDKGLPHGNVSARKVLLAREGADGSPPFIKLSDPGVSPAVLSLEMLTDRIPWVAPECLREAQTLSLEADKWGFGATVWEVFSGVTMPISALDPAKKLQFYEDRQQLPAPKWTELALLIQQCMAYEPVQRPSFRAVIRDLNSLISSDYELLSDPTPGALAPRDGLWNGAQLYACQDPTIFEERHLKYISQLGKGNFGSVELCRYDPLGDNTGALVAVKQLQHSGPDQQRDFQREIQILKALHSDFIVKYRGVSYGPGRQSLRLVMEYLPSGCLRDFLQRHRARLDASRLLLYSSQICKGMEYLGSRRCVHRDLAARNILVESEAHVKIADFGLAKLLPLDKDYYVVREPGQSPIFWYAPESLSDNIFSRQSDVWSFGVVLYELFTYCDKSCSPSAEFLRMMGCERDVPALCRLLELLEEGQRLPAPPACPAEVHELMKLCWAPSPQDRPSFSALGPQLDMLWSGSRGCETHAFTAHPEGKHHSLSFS
Outline: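 SelectScreen biochemical kinase profiling service; percent inhibition of each kinase at a single compound concentration of 100 nM.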

ASPC1 [7] = assay: Antiproliferative activity against human Aspc-1 cells assessed as cell viability at 4 uM after 48 hrs by MTT assay (reference value: 98.1%); assay type: functional; conditions: ASPC1, 48 h, read-out: Activity
ASPC1 [8] = assay: Cell cycle arrest in human Aspc-1 cells assessed as accumulation at G0/G1 phase at 2.5 uM after 72 hrs by propidium iodide staining-based flow cytometry (reference value: 39.41%); assay type: functional
ASPC1 [9] = assay: Antiproliferative activity against human Aspc-1 cells assessed as cell viability at 8 uM after 72 hrs by MTT assay (reference value: 97%); assay type: functional; conditions: ASPC1, 72 h, read-out: Activity
ASPC1 [10] = assay: Antiproliferative activity against human Aspc-1 cells assessed as cell viability at 4 uM after 72 hrs by MTT assay (reference value: 97%); assay type: functional; conditions: ASPC1, 72 h, read-out: Activity
ASPC1 [11] = assay: Induction of apoptosis in human Aspc-1 cells assessed as viable cells at 2.5 uM after 72 hrs by Annexin V-FITC/propidium iodide staining-based flow cytometry (reference value: 100%); assay type: functional; conditions: ASPC1, 72 h, read-out: Activity
Outline: (§1)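 AsPC-1 cells (3 to 5×10^5 per well) were treated with DMSO solvent control or compound for 72 h in medium with 5% FBS. Cells were then stained with Annexin V-FITC and propidium iodide and analysed by flow cytometry. One representative experiment shown.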

[12] = test system: Epidermal growth factor receptor (Homo sapiens), P00533 [T790M]; assay: Inhibition of recombinant GST-tagged human EGFR cytoplasmic domain (668 to 1210 residues) T790M mutant expressed in baculovirus expression system at 100 nM relative to control
Outline: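 Part of a small kinase-panel profile run by an outsourced biochemical profiling service. The test compound was given at a single concentration of 100 nM, and activity was reported as percent inhibition rate.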

ASPC1 [13] = assay: Induction of apoptosis in human Aspc-1 cells assessed as late apoptotic cells at 10 uM after 72 hrs by Annexin V-FITC/propidium iodide staining-based flow cytometry (reference value: 0%); assay type: functional; outline: as §1
BXPC-3 [14] = assay: Antiproliferative activity against human BxPC3 cells assessed as cell viability at 0.5 uM after 72 hrs by MTT assay (reference value: 97%); assay type: functional; conditions: BXPC-3, 72 h, read-out: Activity
ASPC1 [15] = assay: Induction of apoptosis in human Aspc-1 cells assessed as necrotic cells at 2.5 uM after 72 hrs by Annexin V-FITC/propidium iodide staining-based flow cytometry (reference value: 0%); assay type: functional; outline: as §1
PANC-1 (human) = assay: Antiproliferative activity against human PANC-1 cells assessed as cell viability at 4 uM after 48 hrs by MTT assay (reference value: 98.8%); conditions: PANC-1, 48 h
BXPC-3 [16] = assay: Antiproliferative activity against human BxPC3 cells assessed as cell viability at 0.5 uM after 48 hrs by MTT assay (reference value: 98.8%); assay type: functional; conditions: BXPC-3, 48 h, read-out: Activity
ASPC1 [17] = assay: Antiproliferative activity against human Aspc-1 cells after 72 hrs by MTT assay; assay type: functional, cell-based; conditions: ASPC1, 72 h
Outline: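 Cells grown in DMEM with 10% FBS and 1% penicillin-streptomycin at 37 °C, 5% CO2. Seeded at 4,000 to 5,000 cells/well, cultured one day, then exposed to compounds for 72 h at 1.25 to 40 μmol/L, five replicates per concentration. MTT absorbance read at 570 nm. IC50 from five-point dose-response curves; mean of at least three separate experiments.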

Chain of Epidermal growth factor receptor (Homo sapiens), P00533 [T790M] (P00533 whole entry T790M, the tested form may be a part): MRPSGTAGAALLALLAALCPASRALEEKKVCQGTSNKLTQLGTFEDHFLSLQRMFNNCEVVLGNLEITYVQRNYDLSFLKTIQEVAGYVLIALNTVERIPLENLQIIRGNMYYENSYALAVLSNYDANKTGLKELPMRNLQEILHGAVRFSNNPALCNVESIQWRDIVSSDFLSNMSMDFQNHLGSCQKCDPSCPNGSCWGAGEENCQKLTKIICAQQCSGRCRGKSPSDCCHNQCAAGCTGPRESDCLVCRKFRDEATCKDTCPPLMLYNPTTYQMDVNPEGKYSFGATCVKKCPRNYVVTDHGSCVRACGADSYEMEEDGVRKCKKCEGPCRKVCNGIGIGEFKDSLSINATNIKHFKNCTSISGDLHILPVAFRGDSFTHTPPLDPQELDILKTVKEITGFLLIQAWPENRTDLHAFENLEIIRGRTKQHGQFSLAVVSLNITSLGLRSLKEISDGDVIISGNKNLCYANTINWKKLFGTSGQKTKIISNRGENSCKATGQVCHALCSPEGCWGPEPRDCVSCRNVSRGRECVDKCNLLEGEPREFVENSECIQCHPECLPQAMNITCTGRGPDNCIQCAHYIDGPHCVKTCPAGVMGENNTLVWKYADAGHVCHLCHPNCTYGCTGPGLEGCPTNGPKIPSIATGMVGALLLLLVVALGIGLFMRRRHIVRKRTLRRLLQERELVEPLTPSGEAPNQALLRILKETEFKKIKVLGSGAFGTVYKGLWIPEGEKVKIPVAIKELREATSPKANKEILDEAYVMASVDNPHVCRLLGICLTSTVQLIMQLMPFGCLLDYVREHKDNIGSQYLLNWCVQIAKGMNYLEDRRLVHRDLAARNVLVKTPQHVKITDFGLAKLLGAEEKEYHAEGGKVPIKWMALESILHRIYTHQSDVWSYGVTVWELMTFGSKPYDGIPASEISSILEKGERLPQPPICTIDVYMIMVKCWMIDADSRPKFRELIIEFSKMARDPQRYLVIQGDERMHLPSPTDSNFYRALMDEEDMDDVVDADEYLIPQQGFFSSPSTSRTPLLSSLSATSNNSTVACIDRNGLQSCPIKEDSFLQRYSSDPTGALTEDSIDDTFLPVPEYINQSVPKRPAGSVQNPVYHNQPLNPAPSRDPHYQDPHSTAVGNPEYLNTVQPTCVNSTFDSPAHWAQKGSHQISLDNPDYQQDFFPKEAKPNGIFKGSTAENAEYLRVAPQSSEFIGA
Chain of Tyrosine-protein kinase BTK (Homo sapiens) (Q06187 whole entry, the tested form may be a part): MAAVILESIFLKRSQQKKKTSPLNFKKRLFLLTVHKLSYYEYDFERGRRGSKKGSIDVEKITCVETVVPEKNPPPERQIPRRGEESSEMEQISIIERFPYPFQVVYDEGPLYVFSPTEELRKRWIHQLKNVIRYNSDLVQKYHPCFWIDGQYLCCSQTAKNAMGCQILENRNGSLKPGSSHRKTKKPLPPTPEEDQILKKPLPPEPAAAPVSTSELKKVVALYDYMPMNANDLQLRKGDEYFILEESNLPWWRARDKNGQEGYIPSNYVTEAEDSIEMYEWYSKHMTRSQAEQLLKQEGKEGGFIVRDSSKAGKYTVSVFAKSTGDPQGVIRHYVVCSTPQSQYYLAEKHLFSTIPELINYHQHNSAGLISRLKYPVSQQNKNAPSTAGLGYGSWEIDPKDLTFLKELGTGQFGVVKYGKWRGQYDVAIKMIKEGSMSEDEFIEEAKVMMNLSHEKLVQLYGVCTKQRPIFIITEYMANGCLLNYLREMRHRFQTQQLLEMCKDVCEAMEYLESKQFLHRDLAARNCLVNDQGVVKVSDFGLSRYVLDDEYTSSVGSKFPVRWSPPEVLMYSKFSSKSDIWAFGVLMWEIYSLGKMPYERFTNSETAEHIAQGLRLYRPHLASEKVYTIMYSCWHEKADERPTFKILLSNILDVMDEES

Compound: CCOP(=O)(CCCOc1ccc(Nc2ncc([N+](=O)[O-])c(Nc3ccccc3C(=O)NC)n2)cc1)N1CCOCC1 (stereo not drawn)
- viability at 8 µM (ASPC1 [1]): 56.8%
- Activity (ASPC1 [2]): 28%
- Activity (ASPC1 [3]): 48.41%
- viability at 0.5 µM (BXPC-3 [4]): 98%
- inhibition [5]: 33%
- inhibition [6]: 26%
- viability at 4 µM (ASPC1 [7]): 47.7%
- Activity (ASPC1 [8]): 38.18%
- viability at 8 µM (ASPC1 [9]): 16.8%
- viability at 4 µM (ASPC1 [10]): 40.8%
- viability at 2.5 µM (ASPC1 [11]): 55.3%
- inhibition [12]: 45%
- Activity (ASPC1 [13]): 75.3%
- viability at 0.5 µM (BXPC-3 [14]): 69.8%
- Activity (ASPC1 [15]): 2.9%
- viability at 4 µM (PANC-1 (human)): 61.6%
- viability at 0.5 µM (BXPC-3 [16]): 96.7%
- IC50 (ASPC1 [17]): 1660 nM
